The values that follow come from ChEMBL document CHEMBL1157680, “Isoxazole analogues bind the system xc- transporter: structure-activity relationship and pharmacophore model” (Bioorg Med Chem, 2010).

SMILES strings stand for the structures. pIC50, pKi: −log10 of the molar value. Active and inactive are the calls of the source. The rule behind the calls is not given here.

For assay [1], the target named is T1, Cystine/glutamate transporter (Homo sapiens) (UniProt Q9UPY5).
T1 sequence (whole entry): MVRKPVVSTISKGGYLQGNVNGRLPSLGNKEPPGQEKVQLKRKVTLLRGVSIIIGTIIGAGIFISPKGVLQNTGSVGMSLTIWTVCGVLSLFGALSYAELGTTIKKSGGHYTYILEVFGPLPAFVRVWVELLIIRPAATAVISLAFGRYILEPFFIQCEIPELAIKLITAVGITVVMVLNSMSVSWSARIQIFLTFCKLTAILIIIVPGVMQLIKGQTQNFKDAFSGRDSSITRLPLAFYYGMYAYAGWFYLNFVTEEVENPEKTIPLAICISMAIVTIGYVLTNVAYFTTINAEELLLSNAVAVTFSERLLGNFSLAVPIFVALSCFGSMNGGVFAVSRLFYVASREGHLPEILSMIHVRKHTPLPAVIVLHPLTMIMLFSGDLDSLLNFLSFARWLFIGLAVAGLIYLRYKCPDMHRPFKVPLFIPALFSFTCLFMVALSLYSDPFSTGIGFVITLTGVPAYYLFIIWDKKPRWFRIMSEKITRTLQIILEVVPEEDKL
The experiment in a line: Inhibition of amino acid transport system xc- in human SNB19 cells assessed as [3H]L-glutamate uptake at 250 uM by liquid scintillation counting. To be noted: SNB-19. Set-up: scale not given: the % may be the effect or the level left. In kind it is cell-based. In a few lines:
(§1)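 Confluent SNB-19 glioma monolayers were refed 2 h before assay, then preincubated 5 min at 30 °C in Na+-free HEPES-buffered Hank's (choline Cl, pH 7.4). Test agent was added together with L-[3H]-glutamate plus unlabeled L-Glu (10–500 μM final). After 5 min at 30 °C, ice-cold washes stopped uptake. Cells were lysed in 0.4 M NaOH and counted by LSC. Results are % of control uptake.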

Assay [2] addresses T1, Cystine/glutamate transporter (Homo sapiens). The experiment in a line: Inhibition of amino acid transport system xc- in human SNB19 cells assessed as [3H]L-glutamate uptake at 500 uM by liquid scintillation counting. It is filed as cell-based. Set-up: scale not given: the % may be the effect or the level left. The settings on record: SNB-19. In a few lines:
as §1

Assay [3] concerns LRM55. As to the kind of experiment: Inhibition of amino acid transport system xc- in rat LRM55 cells assessed as [3H]L-glutamate uptake at 500 uM by liquid scintillation counting. In kind it is cell-based. Set-up: scale not given: the % may be the effect or the level left.
The target in assay [4] is T1, Cystine/glutamate transporter (Homo sapiens). As to the kind of experiment: Inhibition of [3H]L-glutamate uptake at amino acid transport system xc- in human SNB19 cells at 500 uM by liquid scintillation counting. It is filed as cell-based. To be noted: SNB-19. In a few lines:
as §1

In assay [5] the target is T2, Cystine/glutamate transporter (Homo sapiens, UniProt Q9UPY5).
T2 sequence (Q9UPY5 whole entry): T1 sequence (whole entry)
As to the kind of experiment: Competitive inhibition of [3H]L-glutamate uptake at amino acid transport system xc- in human SNB19 cells by liquid scintillation counting. It is filed as cell-based, SNB-19. In short, it runs like this: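 SNB-19 glioma monolayers were assayed in Na+-free choline-HEPES Hank's buffer, pH 7.4, at 30 °C. L-[3H]-glutamate with L-Glu (10–500 μM final) and inhibitor were added simultaneously for 5 min. Radioactivity in NaOH lysates was counted by LSC. Ki came from a replot of Km,app values, or from IC50 inhibition curves using the Cheng-Prusoff equation.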

Assay [6] concerns the target T2, Cystine/glutamate transporter. As to the kind of experiment: Inhibition of amino acid transport system xc- in human SNB19 cells assessed as [3H]L-glutamate uptake by liquid scintillation counting. In kind it is cell-based, SNB-19.
Assay [7] has as its target T1, Cystine/glutamate transporter (Homo sapiens). As to the kind of experiment: Activity at amino acid transport system xc- in human SNB19 cells assessed as induction of L-glutamate efflux at 500 uM by fluorometric assay. It is filed as cell-based. The settings on record: SNB-19. In a few lines:
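Paired SNB-19 coverslips were rinsed 10 min in Na+-free HBHS, then placed in a stirred cuvette (2 ml HBHS, 30 °C). NADP+ (1 mM) was added at 0 s and glutamate dehydrogenase (33 U) at 60 s, then the test substrate. L-Glu efflux was followed in real time as NADPH fluorescence. Triton X-100 (0.5%) gave total cellular L-Glu. Efflux was quantified from a cell-free standard curve.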

Assay [8] shares this target. To be noted: SNB-19, 500 uM.

On to `CCOC(=O)c1noc(C)c1/C(C)=N/NC(N)=O`, for which, in assay [1], the Activity is 103%.

Turning to `Cc1onc(C(=O)O)c1CC(N)C(=O)O` (racemic), the Activity in assay [1] was found to be 101%. Same read-out and setting: to `C/C(=N\NC(N)=O)c1c(C(=O)O)noc1C` belongs 91%. As for `Cc1nn(-c2ccc(F)cc2F)c(=O)c2noc(C)c12`, in assay [2], the Activity was 95%. With `N[C@@H](Cc1c(C(=O)O)noc1COCc1ccccc1)C(=O)O` (racemic), in assay [1], the Activity worked out at 70%.

With `Cc1onc(C(=O)O)c1CC(N)P(=O)(O)O` (racemic), the Activity in assay [1] was 107%. Turning to `Cc1onc(O)c1C[C@H](N)C(=O)O`, in assay [3], the Activity worked out at 95%. For `COCc1onc(C(=O)O)c1C[C@H](N)C(=O)O`, the Activity in assay [1] was determined as 98%. Consider `Cc1nn(-c2ccc(F)cc2)c(=O)c2noc(C)c12`, for which, in assay [2], the Activity is 86%. Consider `N[C@@H](Cc1c(C(=O)O)noc1CCc1ccccc1)C(=O)O`, for which the Activity in assay [1] is 70%. Usually inhibition stands for the change of the read-out against control, counted positive when it falls. The term pKi denotes −log10 of the Ki, conventionally taken in molar units. What is called pIC50 is the IC50 on a negative log10 scale, so that one unit is a factor of ten. For `C/C(=N\Nc1cc(C(F)(F)F)cc(C(F)(F)F)c1)c1c(C(=O)O)noc1C`, in assay [2], the Activity amounted to 14%. In addition, in assay [4], the inhibition was found to be 86%. The same molecule showed a pKi in assay [5] of 4.19. Besides, in assay [6], the pIC50 is 3.89. In addition, the result in assay [7] was inactive. With `Cc1nn(-c2cccc([N+](=O)[O-])c2)c(=O)c2noc(C)c12`, the Activity in assay [2] was 96%. `COC(C)c1onc(C(=O)O)c1C[C@H](N)C(=O)O` (mixture of isomers): the Activity in assay [1] turned out to be 115%.

Turning to `CCOC(=O)c1noc(C)c1/C(C)=N/NS(=O)(=O)c1ccccc1`, the Activity in assay [1] came out at 96%. As to `N[C@@H](Cc1c(C(=O)O)noc1CCc1cccc2ccccc12)C(=O)O`, the Activity in assay [1] came out at 47%. This molecule had a pKi in assay [5] of 3.93. Moreover, in assay [7], the result was inactive. As to `CCc1onc(C(=O)O)c1C[C@H](N)C(=O)O`, the Activity in assay [1] was 92%. `Cc1ccc(-n2nc(C)c3c(C)onc3c2=O)cc1`: the Activity in assay [2] stood at 94%. On the same count and under the same terms, in the case of `Cc1nn(-c2ccc(C(F)(F)F)cc2)c(=O)c2noc(C)c12` it was 99%. Turning to `Cc1onc(C(=O)O)c1C[C@H](N)C(=O)O`, the Activity in assay [1] was 98%.

On to `C/C(=N\Nc1ccc([N+](=O)[O-])cc1[N+](=O)[O-])c1c(C(=O)O)noc1CCc1ccc2ccccc2c1`, for which the Activity in assay [2] was determined as 45%. The same molecule had a negative-log Ki (pKi) in assay [5] of 3.95. Further, in assay [6], the negative-log IC50 (pIC50) was 3.65. Besides, the outcome in assay [7] was inactive.

Regarding `Cc1nn(-c2ccccc2)c(=O)c2noc(C)c12`, the Activity in assay [2] was found to be 74%. Moreover, the inhibition in assay [4] worked out at 26%. As for `N[C@@H](Cc1c(C(=O)O)noc1CCc1ccc2ccccc2c1)C(=O)O`, in assay [1], the Activity stood at 37%. In assay [5], this molecule gave a pKi of 4.28. For the same molecule, in assay [7], the result was inactive. Besides, the inhibition result in assay [8] was “Active”. Take `C/C(=N\NC(=O)Nc1ccccc1)c1c(C(=O)O)noc1C`: the Activity in assay [1] came out at 76%. Take `Cc1nn(-c2cc(C(F)(F)F)cc(C(F)(F)F)c2)c(=O)c2noc(C)c12`: the Activity in assay [2] turned out to be 82%. In assay [4], the inhibition amounted to 18%. `C/C(=N\Nc1ccc([N+](=O)[O-])cc1[N+](=O)[O-])c1c(C(=O)O)noc1COCc1ccc2ccccc2c1`: in assay [2], the Activity was 95%. For the molecule `Cc1nn(-c2ccc([N+](=O)[O-])cc2)c(=O)c2noc(C)c12`, in assay [2], the Activity was 85%. The inhibition in assay [4] was determined as 15%. With `C/C(=N\Nc1ccc([N+](=O)[O-])cc1)c1c(C(=O)O)noc1C`, the Activity in assay [2] was 22%. Further, in assay [4], the inhibition came to 78%. Besides, the negative logarithm of the Ki (pKi) in assay [5] is 4.22. Besides, the pIC50 in assay [6] is 3.90. Besides, the outcome in assay [7] was inactive. As to `COc1ccc(-n2nc(C)c3c(C)onc3c2=O)cc1`, the Activity in assay [2] stood at 92%. With `C/C(=N\NS(=O)(=O)c1ccccc1)c1c(C(=O)O)noc1C`, the Activity in assay [1] stood at 101%. On to `Cc1nn(-c2cc(Cl)cc(Cl)c2)c(=O)c2noc(C)c12`, for which the Activity in assay [2] worked out at 89%.

Turning to `C/C(=N\Nc1ccc([N+](=O)[O-])cc1[N+](=O)[O-])c1c(C(=O)O)noc1C`, the values for the Activity in assay [1] and in assay [2] were 73% and 45%, respectively. This molecule also showed a pKi in assay [5] of 3.83. Further, the negative logarithm of the IC50 (pIC50) in assay [6] is 3.54. Also, in assay [7], the outcome was inactive. As for `C/C(=N\Nc1ccccc1[N+](=O)[O-])c1c(C(=O)O)noc1C`, the Activity in assay [2] was determined as 97%. Regarding `C/C(=N\Nc1ccccc1)c1c(C(=O)O)noc1C`, the Activity in assay [2] amounted to 56%. Besides, in assay [4], the inhibition was found to be 44%.
